# Assay outcomes from PubChem.
# Apaf-1 inh – inhibitors of human Apaf-1 apoptosome; O14727; reconstituted apoptosome caspase-3 activity, DEVD-Rh110 fluorescence; inhibition, % at 20 µM; 0.71% of 330,000 active; AID 489030; active = inhibition of at least 40% at 20 µM;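 note: plate controls were DMSO wells for no effect and DEVD-CHO caspase inhibitor wells for full effect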
#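 Material: reconstituted apoptosome with Apaf-1, cytochrome c, caspase-9, procaspase-3, dATP; medium: pH 7.5 Hepes buffer with CHAPS, BSA, DTT; also added: cytochrome c and DEVD-Rh110 substrate; timing: 30 min plus 50 min, RT; signal: Rh110 fluorescence intensity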
# ANO1 activ – mouse TMEM16A channel activation, primary screen; AID 623877; B-score at 10 µM; 0.3% of 340,000 active; HEK293 TMEM16A/YFP-H148Q/I152L, iodide quench fluorescence; active compounds read low;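 active = fluorescence-ratio B-score plate-corrected deviation score at least 3 library SD below zero, with starting fluorescence score within 5 deviations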;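 note: channel opened by trigger with iodide after compound preincubation; score built on the fluorescence ratio of max minus min over baseline; more negative score means more quench and so TMEM16A activation or potentiation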
# FID counter – displaces DNA intercalator in HCV helicase counter-screen; inhibition, % at 7.9 µM; 0.17% of 290,000 active; DNA fluorescent intercalator displacement, fluorescence; in the data active = inhibition above about 37%;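 note: 0% = vehicle and 100% = reference compound; higher means more ethidium bromide displaced from hairpin DNA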
# ANO1 block – inhibitors of mouse TMEM16A calcium-activated chloride channel; 1.2% of 310,000 active; Q8BHY3; HEK293 TMEM16A/YFP iodide influx fluorescence, ionomycin; normalized B-score (activity score, 25-100; higher = stronger inhibition) at 10 µM; AID 588511;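 active = ratio plate-corrected score three or more library SD toward inhibition, starting fluorescence score within five deviations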;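 note: score derived from kinetic fluorescence span divided by baseline fluorescence per well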
# UBC13 polyUb – human UBC13 polyubiquitination inhibition | 0.47% of 330,000 active | P61088 | AID 485273 | inhibition, % at 20 µM | UBC13 polyubiquitin chain formation, TR-FRET; in the data active = inhibition above about 45%, passing the limit was not always enough
# * hit, by the source's call; i = inactive; . = no result given. Only some compounds are listed: those with a hit (about 2.4% of all), similar ones and a draw of the others.
SMILES,Apaf-1 inh,ANO1 activ,FID counter,ANO1 block,UBC13 polyUb
CN(Cc1ccc(OC(F)F)cc1)C(=O)C1CCN(S(=O)(=O)c2ccc3c(c2)OCCO3)CC1,6,i,.,.,0
O=C(CCC(=O)c1cccs1)NCc1ccccc1Cl,9,i,.,.,-3
COc1ccc(CCNCC(O)COc2ccc(OC)cc2C(C)(C)C)cc1 (configuration not stated),40,i,43*,i,13
CC(C)CNC(=O)CN(c1cccc(Cl)c1)S(C)(=O)=O,-2,i,-3,i,0
O=Cc1cc2ccccc2nc1SCCCF,15,i,11,i,-14
O=C(Nc1cc(Cl)ccc1C(=O)O)c1ccc(CN2C(=O)c3ccccc3C2=O)cc1,.,i,39*,i,.
CCN1CCC(Nc2ccnc3cc(Cl)ccc23)CC1,1,i,50*,i,4
CCCN(CC(=O)Nc1ccccc1OC)C(=O)c1ccc(S(=O)(=O)NCc2ccco2)cc1,3,-45*,.,.,-41
Cc1cnc(NCCc2ccccc2)s1,3,i,-3,i,1
C=CC[n+]1c(-c2ccc(OC)cc2)csc1NNC(=O)Nc1ccccc1,13,i,4,100*,0
O=C(Nc1ccccc1)c1nnsc1S(=O)c1ccc(Cl)cc1 (configuration not stated),1,-9.3*,-4,i,33
CCOc1c(OC(C)=O)ccc(/C=C2\N=C(SCC)SC2=O)c1[N+](=O)[O-],9,i,3,100*,-88
COc1cc(C(=O)N[C@H](C(=O)NC(C)C23CC4CC(CC(C4)C2)C3)C(C)C)cc(OC)c1OC (some centres not stated),12,i,-10,100*,3
COc1ccc(C2=NS(=O)(=O)N(C)C(C(=O)Nc3ccc(C(C)=O)cc3)=C2)cc1OC,5,i,2,25*,-4
CC(O)C(NS(=O)(=O)c1ccc2ccccc2c1)C(=O)OCC(=O)Nc1ccccc1OC(F)F (configuration not stated),.,i,.,.,.
O=C(N/N=C/c1cn(Cc2ccccc2)c2ccccc12)c1ccncc1,23,i,-18,100*,-13
Cc1nn(-c2ccccc2)c(C)c1NC(=O)COc1ccc(Br)cc1Cl,11,i,-15,25*,2
COc1ccc(Cl)cc1NC(=O)CN(C)C(=O)c1cc(=O)c2ccccc2o1,-6,i,.,.,11
CC1(c2ccc(OC(F)F)cc2)NC(=O)N(/N=C/c2c(O)ccc3ccccc23)C1=O (configuration not stated),28,-4.7*,-2,i,-9
CC(C)(C)C1CCC2(CC1)C(C#N)=C(SCC(=O)Nc1ccccc1)NC(=O)C2C#N (configuration not stated),16,i,-20,100*,-12
CN(C)CCCN(C(=O)c1ccc(S(=O)(=O)N2CCc3ccccc3C2)cc1)c1nc2c(F)cccc2s1,32,i,16,i,29
OCCCNc1c2ccccc2nc2ccccc12,3,i,45*,i,-12
N#Cc1ccccc1NC(=O)Nc1ccc(Cl)cc1,-2,i,-3,i,5
CC(C)(C)c1ccc(C(=O)NCCC(=O)N2CCN(c3ncccn3)CC2)cc1,11,i,-36,100*,-2
CN(CC(=O)Nc1ccncc1)S(=O)(=O)c1ccc(Br)cc1,-6,i,-4,i,4
SMILES,Apaf-1 inh,ANO1 activ,FID counter,ANO1 block,UBC13 polyUb
O=Cc1cn(CCOc2ccccc2)c2ccccc12,-9,i,-6,i,11
Cc1nn(C)cc1S(=O)(=O)N1CCCCC1C (configuration not stated),-6,i,-5,i,7
Oc1cccc(Nc2c3ccccc3nc3ccccc23)c1,5,i,42*,i,-63
COc1cccc2c(N/N=C/c3ccccc3)cc(C)nc12,11,i,-19,i,-3
O=C1c2ccccc2C(=O)N1CCCc1c[nH]c2ccc(Cl)cc12,5,i,2,i,-1
Cc1nc(C)c(NC(=O)N2CCc3ccccc32)cc1NC(=O)N1CCc2ccccc21,17,i,-8,i,10
CN1CCN(C2=CC3=CC(=C(C#N)C#N)CCC3CC2)CC1 (configuration not stated),.,-41*,-7,.,.
O=c1nccc(SCc2ccc(Cl)cc2Cl)[nH]1,1,i,-8,i,13
COc1ccc(CCN(Cc2cc3cc(C)cc(C)c3nc2Cl)C(=O)C2CC2)cc1,10,i,-19,i,0
Nn1cc(-c2ccccc2)nc1SCC(=O)NCC1CCCO1 (configuration not stated),-6,-20*,3,i,-11
COc1cc(OC)c(C2CC(=O)N3CN(c4ccccc4C)CSC3=C2C#N)cc1OC (configuration not stated),66*,.,-23,i,-30
CCOc1ccccc1NC(=O)NC(=O)N(C)S(=O)(=O)c1ccc(C)cc1,2,i,2,i,5
CC(C)Cc1csc(NC(=O)C(C)C)c1C(=O)O,7,i,0,i,1
O=C(N[C@H](CO)Cc1ccccc1)c1ccco1,-5,i,.,i,-2
CCOc1cc(C2C(C#N)=C(N)OC3=C2C(=O)CC(C)(C)C3)cc([N+](=O)[O-])c1O (configuration not stated),2,i,2,i,-40
COc1cc([N+](=O)[O-])ccc1NC(=O)CN1CCc2cc(OC)c(OC)cc2C1,44*,i,3,i,-3
N#Cc1c(NC(=O)CSc2ncccn2)oc(-c2ccccc2)c1-c1ccccc1,7,i,-12,i,-15
CN(CC(=O)Nc1cccc(F)c1)C(=O)c1ccc(S(=O)(=O)N2CCCC2)cc1,5,i,.,.,-9
Cc1ccc(NS(=O)(=O)c2ccc(NC(=O)CSc3ccc(Cl)cc3)cc2)c(C)c1,17,i,0,25*,-9
COC(=O)c1ccc(CNC(=O)c2ccc(COc3ccccc3)cc2)cc1,-8,i,-8,i,-17
CCOc1ccc(C(=S)NC2CCCCC2)cc1OCC,3,-6.5*,-27,i,1
CCOc1ccc(-n2c(SCC(=O)Nc3ccc(CC)cc3)nc3n[nH]c(C)c3c2=N)cc1,-16,-6.4*,7,i,-5
CC(C)CN(CC(C)C)C(=O)Cc1coc2ccc3ccccc3c12,16,i,-24,25*,8
